According to PubChem BioAssay:
Unmarked numbers belong to inactive results.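 How the source made its calls, unless noted: active means viability at or below 30% in both replicate assays; inconclusive means viability at or below 30% in just one of the two assays; inactive means the rest.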

Assay: reduced viability of SK-BR-3 breast cancer cells – cell-based, 24 h, human, pilot screen (AID 572;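 active means viability at or below 10% of carrier control in both of two separate runs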;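 further: compound exposure lasted between 18 and 24 h rather than exactly 24 h; 100% = carrier-treated control wells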)
Conditions: SK-BR-3 viability, CellTiter-Glo luminescence, at 10 µM, stronger effect = lower value

SMILES | viability [%]
Cn1c(=O)c2c([nH]c(=O)n2C)n(C)c1=O | 104
CCNCC(O)COCC(O)CNCC (configuration not stated) | 88.5
CCOC(=O)N1CCN(c2ncnc3c2[nH]c2ccc(OC)cc23)CC1 | 97.5
COc1ccc(N2CCN(CCCNC(=O)C3CCCN(S(=O)(=O)c4cnc[nH]4)C3)CC2)cc1 (configuration not stated) | 95.5
Cn1cnc(S(=O)(=O)Nc2ccc(C(F)(F)F)cc2)c1 | 86
Cc1nc2ccccn2c1/C(O)=C1\C(=O)C(=O)N(CCN2CCOCC2)C1c1cccs1 (configuration not stated) | 94.5
COc1cc(CN2CCN(C(=O)CC(C)C)CC2)cc(OC)c1O | 114
COc1ccccc1C(=O)Nc1ccc(S(=O)(=O)N2CCOCC2)cc1 | 104
CC(=O)Nc1ccc(OC(=O)c2cccs2)cc1 | 101
CN(C)C(=O)Cn1c(SCC(=O)NC2CCCCC2)nc2ccccc21 | 72
CCC(=O)Nc1c(C#N)c2nc3ccccc3nc2n1-c1ccccc1C | 95
CCn1cc(C(=O)N=c2sc3ccccc3n2C)c(=O)c2ccc(C)nc21 | 92.5
NC(=O)c1cccc(S(=O)(=O)N2CCCCC2)c1 | 99
CN(C)CCCNC(=O)c1ccc(CN(c2ccccc2)S(C)(=O)=O)cc1 | 97.5
CC(=O)c1c(NCCc2ccccc2)cc(C)oc1=O | 99.5
Cn1c(SCc2nc3ccccc3c(=O)[nH]2)nnc1-c1ccco1 | 99.5
O=C1NC(c2ccccc2)(C(F)(F)F)SC2=CCCCCN12 (configuration not stated) | 90.5
Cn1c(CCCNC(=O)c2ccccc2)nc2ccccc21 | 112
O=C(c1cccn2c(=O)c3cc(Cl)ccc3nc12)N1CCOCC1 | 95.5
Nc1ccc(-c2ccc(N)cc2C(F)(F)F)c(C(F)(F)F)c1 | 94
CCOC(=O)c1[nH]c2ccc(Br)cc2c1NC(=O)CNC | 93
CCn1nc(NC(=O)c2cccnc2)c2cc3ccccc3nc21 | 90

Assay: HUVEC growth inhibition – cell-based, human, primary screen (AID 575);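 further: 100% = median of untreated cell wells with 0.1% DMSO on each plate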
Conditions: HUVEC proliferation, CellTiter-Glo luminescence, 72 h; at 10 µM; stronger effect = lower value
In short: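 Timing: 72 h treatment at 37 °C; material: HUVEC primary cells; technique: CellTiter-Glo luminescence measuring cellular ATP; controls: vehicle and MePR control wells; measure: percent of median DMSO-control luminescence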

SMILES | viability [%]
CC1C(c2ccccc2)N(C)CCC12NC(=O)NC2=O (configuration not stated) | 96.9
COC(=O)c1cc(Br)c(=O)n(CCN2CCOCC2)c1 | 81.5
O=C(Nc1ccccc1C(=O)N1CCN(c2ccccc2)CC1)c1ccco1 | 95.6
CC(C)CCNC(=O)NC(=O)COc1ccccc1C#N | 112
Cc1ccc2c(Cl)cc(Cl)c(OCc3c(C)noc3C)c2n1 | 84.7
O=C(c1cccc(Cl)c1)N1CCN(Cc2ccncc2)CC1 | 96.2
Cn1c(=N)n(CC(=O)O)c2ccccc21 | 91.5
O=C(Nc1ccccc1)c1cccc(N2CCCC2=O)c1 | 104
Fc1ccc(-c2csc3nnc(SCc4cccnc4)n23)cc1 | 85.7
COc1ccc(CNC(=O)c2cc(-c3ccc(OC)c(OC)c3)on2)cc1 | 118
CCN(CC)CCOC(=O)c1c(C)oc2ccc(O)cc12 | 89.7
COc1ccccc1Nc1ccc(C(=O)NC2CCCCC2)cn1 | 106
CCCCn1nnnc1SCC(=O)Nc1cccc(C)n1 | 111
COc1nc(OC)nc(N2CCC(C(=O)NC3CCCCCC3)CC2)n1 | 104
COC(=O)[C@H](C)NC(=O)Nc1cc(OC)ccc1OC | 61.1
Cc1ccc(CNC(=O)C2CCCN(S(=O)(=O)c3cccnc3)C2)cc1 (configuration not stated) | 104
OCc1nc2ccccc2n1CC(O)Cn1ccc2ccccc21 (configuration not stated) | 69.6
Cc1cc(C)cc(N2CCCn3c2nc2c3c(=O)n(CCN3CCOCC3)c(=O)n2C)c1 | 97.2
Cn1c(=O)c2c([nH]c(=O)n2C)n(C)c1=O | 88.7
CCNCC(O)COCC(O)CNCC (configuration not stated) | 88.3

SMILES | viability [%]
CCOC(=O)N1CCN(c2ncnc3c2[nH]c2ccc(OC)cc23)CC1 | 72.4
COc1ccc(N2CCN(CCCNC(=O)C3CCCN(S(=O)(=O)c4cnc[nH]4)C3)CC2)cc1 (configuration not stated) | 93.4
Cn1cnc(S(=O)(=O)Nc2ccc(C(F)(F)F)cc2)c1 | 105
Cc1nc2ccccn2c1/C(O)=C1\C(=O)C(=O)N(CCN2CCOCC2)C1c1cccs1 (configuration not stated) | 108
COc1cc(CN2CCN(C(=O)CC(C)C)CC2)cc(OC)c1O | 103
COc1ccccc1C(=O)Nc1ccc(S(=O)(=O)N2CCOCC2)cc1 | 92.9
CC(=O)Nc1ccc(OC(=O)c2cccs2)cc1 | 103
CN(C)C(=O)Cn1c(SCC(=O)NC2CCCCC2)nc2ccccc21 | 101
CCC(=O)Nc1c(C#N)c2nc3ccccc3nc2n1-c1ccccc1C | 99.2
CCn1cc(C(=O)N=c2sc3ccccc3n2C)c(=O)c2ccc(C)nc21 | 80.3
NC(=O)c1cccc(S(=O)(=O)N2CCCCC2)c1 | 96.9
CN(C)CCCNC(=O)c1ccc(CN(c2ccccc2)S(C)(=O)=O)cc1 | 86.4
CC(=O)c1c(NCCc2ccccc2)cc(C)oc1=O | 119
Cn1c(SCc2nc3ccccc3c(=O)[nH]2)nnc1-c1ccco1 | 97.5
O=C1NC(c2ccccc2)(C(F)(F)F)SC2=CCCCCN12 (configuration not stated) | 86.2
Cn1c(CCCNC(=O)c2ccccc2)nc2ccccc21 | 103
O=C(c1cccn2c(=O)c3cc(Cl)ccc3nc12)N1CCOCC1 | 98
Nc1ccc(-c2ccc(N)cc2C(F)(F)F)c(C(F)(F)F)c1 | 75.1
CCOC(=O)c1[nH]c2ccc(Br)cc2c1NC(=O)CNC | 101
CCn1nc(NC(=O)c2cccnc2)c2cc3ccccc3nc21 | 84.4
